# From ChEMBL document CHEMBL4138242, “Synthesis and antibacterial evaluation of novel cationic chalcone derivatives possessing broad spectrum antibacterial activity” (Eur J Med Chem, 2018)
# Calls of active or inactive are those of the source. The rule behind the calls is not given here.
# Columns and labels:
# [1] = system: Escherichia coli; assay: Antibacterial activity against drug-resistant NDM1 producing Escherichia coli clinical isolate EC-14-54 after 16 to 20 hrs by broth microdilution method; assay type: functional
# Procedure, shortened: (§1)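 CLSI broth microdilution in Mueller-Hinton broth. A 4-6 h culture was diluted to about 10⁶ CFU/mL and mixed 1:1 with compound dilutions prepared at 256 to 0.5 µg/mL from aqueous stocks. Plates were incubated at 37 °C for 16-20 h and read visually for MIC. Each concentration was run in duplicate, and the experiment was repeated at least twice. Vancomycin and meropenem were comparators.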
# [2] = system: Escherichia coli; assay: Antibacterial activity against drug-resistant NDM1 producing Escherichia coli clinical isolate Ecl-14-56 after 16 to 20 hrs by broth microdilution method; assay type: functional; procedure, shortened: as §1
# [3] = system: Staphylococcus aureus; assay: Antibacterial activity against Staphylococcus aureus ATCC 29213 after 16 to 20 hrs by broth microdilution method; assay type: functional
# Procedure, shortened: (§2)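 Broth microdilution per CLSI. Bacteria grown 4-6 h (about 10⁸ CFU/mL), then diluted to about 10⁶ CFU/mL. Medium: Mueller-Hinton broth, except Luria-Bertani broth for E. coli. Compounds in sterile water, twofold series 256-0.5 µg/mL, mixed 1:1 with inoculum, 37 °C for 16-20 h. MIC is the lowest concentration without visible growth. Duplicate wells; experiment repeated at least twice.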
# [4] = system: Klebsiella pneumoniae; assay: Antibacterial activity against drug-resistant carbapenemase producing Klebsiella pneumoniae clinical isolate KP-14-3 after 16 to 20 hrs by broth microdilution method; assay type: functional; procedure, shortened: as §1
# [5] = system: Escherichia coli; assay: Antibacterial activity against drug-resistant NDM1 producing Escherichia coli clinical isolate Ecl-14-59 after 16 to 20 hrs by broth microdilution method; assay type: functional; procedure, shortened: as §1
# [6] = system: Klebsiella pneumoniae; assay: Antibacterial activity against drug-resistant carbapenemase producing Klebsiella pneumoniae clinical isolate KP-13-45 after 16 to 20 hrs by broth microdilution method; assay type: functional; procedure, shortened: as §1
# [7] = system: Klebsiella pneumoniae; assay: Antibacterial activity against drug-resistant carbapenemase producing Klebsiella pneumoniae clinical isolate KP-13-55 after 16 to 20 hrs by broth microdilution method; assay type: functional; procedure, shortened: as §1
# [8] = system: Staphylococcus aureus; assay: Antibacterial activity against methicillin-resistant Staphylococcus aureus clinical isolate 1-may after 16 to 20 hrs by broth microdilution method; assay type: functional; procedure, shortened: as §1
# [9] = Hemolytic activity in sheep RBC after 1 hr; assay type: ADME, cell-based, Ovis aries, Erythrocyte; details: sheep red blood cells (erythrocytes)
# Procedure, shortened: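 Sheep red blood cells (150 µL suspension) mixed with 50 µL of compound dilutions (5120-10 µg/mL), 1 h at 37 °C, then centrifuged. Supernatant read at 540 nm. Percent hemolysis calculated relative to RBC-only control (0%) and 0.1% Triton X-100 (100%).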
# [10] = system: Staphylococcus aureus; assay: Antibacterial activity against methicillin-resistant Staphylococcus aureus clinical isolate 0906202 after 16 to 20 hrs by broth microdilution method; assay type: functional; procedure, shortened: as §1
# [11] = system: Staphylococcus aureus; assay: Antibacterial activity against methicillin-resistant Staphylococcus aureus clinical isolate 20131012632sau after 16 to 20 hrs by broth microdilution method; assay type: functional; procedure, shortened: as §1
# [12] = system: Staphylococcus aureus; assay: Induction of inner membrane permeabilization in Staphylococcus aureus ATCC 29213 at 10 to 20 ug/ml measured every 2 mins for 12 mins by propidium iodide staining-based fluorescence assay; assay type: functional, organism-based
# Procedure, shortened: (§3)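 Mid-log cells (~10⁸ CFU/mL) were suspended in PBS (S. aureus) or HEPES/glucose/KCl (E. coli). They were preincubated with propidium iodide for 30 min (S. aureus) or 40 min (E. coli), and baseline fluorescence was read for 8 min. Compound was added to 20 µg/mL final, and fluorescence (ex 535/em 617 nm) was read every 2 min for 12 min.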
# [13] = system: Enterococcus faecalis; assay: Antibacterial activity against Enterococcus faecalis ATCC 29212 after 16 to 20 hrs by broth microdilution method; assay type: functional; procedure, shortened: as §2
# [14] = system: Escherichia coli; assay: Antibacterial activity against drug-resistant NDM1 producing Escherichia coli clinical isolate SM-15-84 after 16 to 20 hrs by broth microdilution method; assay type: functional; procedure, shortened: as §1
# [15] = system: Escherichia coli; assay: Induction of cytoplasmic membrane depolarization in Escherichia coli ATCC 25922 at 10 to 20 ug/ml measured every 2 mins for 12 mins by DiSC35 dye-based fluorescence assay; assay type: functional, organism-based
# Procedure, shortened: (§4)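 Mid-log cells (~10⁸ CFU/mL) were suspended in PBS (S. aureus) or HEPES/glucose/KCl with EDTA (E. coli). They were preloaded with DiSC3(5) for 30 min (S. aureus) or 40 min (E. coli), and baseline fluorescence was read for 8 min. Compound was added to 20 µg/mL final, and fluorescence (ex 622/em 670 nm) was read every 2 min for 12 min. Water served as control.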
# [16] = system: Klebsiella pneumoniae; assay: Antibacterial activity against drug-resistant carbapenemase producing Klebsiella pneumoniae clinical isolate KP-14-18 after 16 to 20 hrs by broth microdilution method; assay type: functional; procedure, shortened: as §1
# [17] = system: Escherichia coli; assay: Antibacterial activity against drug-resistant NDM1 producing Escherichia coli clinical isolate CF-15-61 after 16 to 20 hrs by broth microdilution method; assay type: functional; procedure, shortened: as §1
# [18] = system: Escherichia coli; assay: Antibacterial activity against drug-resistant NDM1 producing Escherichia coli clinical isolate KP-13-58 after 16 to 20 hrs by broth microdilution method; assay type: functional; procedure, shortened: as §1
# [19] = system: Staphylococcus aureus; assay: Antibacterial activity against methicillin-resistant Staphylococcus aureus clinical isolate 1104060 after 16 to 20 hrs by broth microdilution method; assay type: functional; procedure, shortened: as §1
# [20] = system: Klebsiella pneumoniae; assay: Antibacterial activity against drug-resistant carbapenemase producing Klebsiella pneumoniae clinical isolate KP-14-4 after 16 to 20 hrs by broth microdilution method; assay type: functional; procedure, shortened: as §1
# [21] = system: Staphylococcus aureus; assay: Antibacterial activity against methicillin-resistant Staphylococcus aureus clinical isolate 0831010 after 16 to 20 hrs by broth microdilution method; assay type: functional; procedure, shortened: as §1
# [22] = system: Staphylococcus aureus; assay: Induction of cytoplasmic membrane depolarization in Staphylococcus aureus ATCC 29213 at 10 to 20 ug/ml measured every 2 mins for 12 mins by DiSC35 dye-based fluorescence assay; assay type: functional, organism-based; procedure, shortened: as §4
# [23] = system: Escherichia coli; assay: Antibacterial activity against drug-resistant NDM1 producing Escherichia coli clinical isolate EC-13-49 after 16 to 20 hrs by broth microdilution method; assay type: functional; procedure, shortened: as §1
# [24] = system: Klebsiella pneumoniae; assay: Antibacterial activity against drug-resistant carbapenemase producing Klebsiella pneumoniae clinical isolate KP-13-54 after 16 to 20 hrs by broth microdilution method; assay type: functional; procedure, shortened: as §1
# [25] = system: Klebsiella pneumoniae; assay: Antibacterial activity against drug-resistant carbapenemase producing Klebsiella pneumoniae clinical isolate EC-13-23 after 16 to 20 hrs by broth microdilution method; assay type: functional; procedure, shortened: as §1
# [26] = system: Staphylococcus aureus; assay: Antibacterial activity against methicillin-resistant Staphylococcus aureus clinical isolate 1208143 after 16 to 20 hrs by broth microdilution method; assay type: functional; procedure, shortened: as §1
# [27] = system: Klebsiella pneumoniae; assay: Antibacterial activity against drug-resistant carbapenemase producing Klebsiella pneumoniae clinical isolate KP-14-45 after 16 to 20 hrs by broth microdilution method; assay type: functional; procedure, shortened: as §1
# [28] = system: Escherichia coli; assay: Induction of inner membrane permeabilization in Escherichia coli ATCC 25922 at 10 to 20 ug/ml measured every 2 mins for 12 mins by propidium iodide staining-based fluorescence assay; assay type: functional, organism-based; procedure, shortened: as §3
# [29] = system: Escherichia coli; assay: Antibacterial activity against drug-resistant NDM1 producing Escherichia coli clinical isolate EA-14-61 after 16 to 20 hrs by broth microdilution method; assay type: functional; procedure, shortened: as §1
# [30] = system: Escherichia coli; assay: Antibacterial activity against drug-resistant NDM1 producing Escherichia coli clinical isolate Ecl-13-62 after 16 to 20 hrs by broth microdilution method; assay type: functional; procedure, shortened: as §1
# [31] = system: Klebsiella pneumoniae; assay: Antibacterial activity against drug-resistant carbapenemase producing Klebsiella pneumoniae clinical isolate KP-14-1 after 16 to 20 hrs by broth microdilution method; assay type: functional; procedure, shortened: as §1
# [32] = system: Staphylococcus aureus; assay: Antibacterial activity against methicillin-resistant Staphylococcus aureus clinical isolate 20130911034sau after 16 to 20 hrs by broth microdilution method; assay type: functional; procedure, shortened: as §1
# [33] = system: Klebsiella pneumoniae; assay: Antibacterial activity against drug-resistant carbapenemase producing Klebsiella pneumoniae clinical isolate KP-14-5 after 16 to 20 hrs by broth microdilution method; assay type: functional; procedure, shortened: as §1
# [34] = system: Escherichia coli; assay: Antibacterial activity against drug-resistant NDM1 producing Escherichia coli clinical isolate Ecl-14-58 after 16 to 20 hrs by broth microdilution method; assay type: functional; procedure, shortened: as §1
# [35] = system: Escherichia coli; assay: Antibacterial activity against drug-resistant NDM1 producing Escherichia coli clinical isolate 1460 after 16 to 20 hrs by broth microdilution method; assay type: functional; procedure, shortened: as §1
# [36] = system: Klebsiella pneumoniae; assay: Antibacterial activity against drug-resistant carbapenemase producing Klebsiella pneumoniae clinical isolate KP-14-8 after 16 to 20 hrs by broth microdilution method; assay type: functional; procedure, shortened: as §1
# [37] = system: Staphylococcus aureus; assay: Antibacterial activity against methicillin-resistant Staphylococcus aureus clinical isolate 1207007 after 16 to 20 hrs by broth microdilution method; assay type: functional; procedure, shortened: as §1
# [38] = system: Escherichia coli; assay: Antibacterial activity against drug-resistant NDM1 producing Escherichia coli clinical isolate CF-13-61 after 16 to 20 hrs by broth microdilution method; assay type: functional; procedure, shortened: as §1
# [39] = system: Klebsiella pneumoniae; assay: Antibacterial activity against drug-resistant carbapenemase producing Klebsiella pneumoniae clinical isolate KP-14-2 after 16 to 20 hrs by broth microdilution method; assay type: functional; procedure, shortened: as §1
# [40] = system: Salmonella enterica; assay: Antibacterial activity against Salmonella enterica ATCC 13076 after 16 to 20 hrs by broth microdilution method; assay type: functional; procedure, shortened: as §2
# [41] = system: Staphylococcus aureus; assay: Antibacterial activity against methicillin-resistant Staphylococcus aureus clinical isolate 1105183 cono7 after 16 to 20 hrs by broth microdilution method; assay type: functional; procedure, shortened: as §1
# [42] = system: Escherichia coli; assay: Antibacterial activity against Escherichia coli ATCC 25922 after 16 to 20 hrs by broth microdilution method; assay type: functional; procedure, shortened: as §2
smiles,measurement,setting,value
CCCCCCCC[N+](C)(C)CC(=O)Nc1ccc(C(=O)/C=C/c2ccc(C)cc2)cc1.[Cl-],MIC,[1],8 µg/mL
same,MIC,[2],4 µg/mL
same,MIC,[3],1 µg/mL
same,MIC,[4],8 µg/mL
same,MIC,[5],4 µg/mL
same,MIC,[6],4 µg/mL
same,MIC,[7],16 µg/mL
same,MIC,[8],1 µg/mL
same,HC50 at 1 h,[9],153 µg/mL
same,MIC,[10],4 µg/mL
same,MIC,[11],2 µg/mL
same,Activity,[12],Active
same,MIC,[13],1 µg/mL
same,MIC,[14],1 µg/mL
same,Activity,[15],Active
same,MIC,[16],16 µg/mL
same,MIC,[17],4 µg/mL
same,MIC,[18],2 µg/mL
same,MIC,[19],4 µg/mL
same,MIC,[20],4 µg/mL
same,MIC,[21],0.5 µg/mL
same,Activity,[22],Active
same,MIC,[23],4 µg/mL
same,MIC,[24],8 µg/mL
same,MIC,[25],4 µg/mL
same,MIC,[26],2 µg/mL
same,MIC,[27],4 µg/mL
same,Activity,[28],Active
same,MIC,[29],4 µg/mL
same,MIC,[30],8 µg/mL
same,MIC,[31],8 µg/mL
same,MIC,[32],0.5 µg/mL
same,MIC,[33],4 µg/mL
same,MIC,[34],4 µg/mL
same,MIC,[35],8 µg/mL
same,MIC,[36],4 µg/mL
same,MIC,[37],0.5 µg/mL
same,MIC,[38],32 µg/mL
same,MIC,[39],16 µg/mL
same,MIC,[40],8 µg/mL
same,MIC,[41],1 µg/mL
same,MIC,[42],4 µg/mL
